The record followed here is ChEMBL document CHEMBL1133602, “A study of the relationship between biological activity and prolyl amide isomer geometry in oxytocin using 5-tert-butylproline to augment the Cys(6)-Pro(7) amide cis-isomer population” (J Med Chem, 2000).

For test [1], the species on record is Rattus norvegicus. The test is described as follows: Effective concentration in rat in the absence of Magnesium. In kind it is functional, organism-based. The essentials: (§1)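 Isolated uterus from estrogen-primed rats (24-48 h) in Munsick solution, either without magnesium or with 1 mM Mg2+. Antagonist added 1 min before a standard oxytocin dose. EC50 is the concentration that cuts the response to a 2x agonist dose down to that of dose x; pA2 is its negative log. Uteri from 3-5 rats.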

A further test has as its target T1, Oxytocin receptor (Rattus norvegicus, UniProt P70536).
T1 sequence (P70536 whole entry): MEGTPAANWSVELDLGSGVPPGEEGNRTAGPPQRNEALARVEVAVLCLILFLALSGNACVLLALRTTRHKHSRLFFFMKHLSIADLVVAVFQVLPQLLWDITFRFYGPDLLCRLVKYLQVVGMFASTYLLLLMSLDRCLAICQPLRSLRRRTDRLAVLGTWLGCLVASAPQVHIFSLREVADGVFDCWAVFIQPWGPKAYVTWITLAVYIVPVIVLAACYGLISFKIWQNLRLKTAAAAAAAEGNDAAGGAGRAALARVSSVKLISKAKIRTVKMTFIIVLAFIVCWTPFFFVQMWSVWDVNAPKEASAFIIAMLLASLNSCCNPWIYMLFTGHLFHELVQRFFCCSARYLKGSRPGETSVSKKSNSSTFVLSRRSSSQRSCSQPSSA
The test is described as follows: Binding affinity against oxytocin receptor. The essentials:
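Crude rat uterine membrane fraction incubated with [3H]oxytocin (2 nM) plus peptide at 0.1-10000 nM, 30 min at 35 °C. Buffer was 50 mM HEPES pH 7.6 with 10 mM MnCl2 and 1 mg/mL bovine serum albumin. Bound and free separated by rapid filtration.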

For test [2], the species on record is Rattus norvegicus. As to the kind of experiment: Effective concentration in rat in the presence of 1 mM of Magnesium. In kind it is functional, organism-based. The method in brief: as §1
For test [3], the species on record is Rattus norvegicus. As to the kind of experiment: Compound was evaluated for the pressor activity in rat. It counts as functional. The method in brief:
(§2)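 Male rats (220-260 g) under urethane, pretreated with phenoxybenzamine in two doses. Femoral vein cannulated for dosing and carotid artery for blood pressure. After about 30 min stabilization, i.v. bolus doses of standard or analogue given in random order. Standard curve spanned 2 × 10-5 - 2 × 10-4 mg/kg. Activity set against the standard, 3-4 animals per analogue.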

The species entered for test [4] is Rattus norvegicus. The test is described as follows: In Vitro evaluation for the uterotonic activity in rat in the presence of 1 mM of Magnesium. It counts as functional. The essentials: (§3)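 Isolated uterus from rats estrogenized 24-48 h beforehand, in Munsick solution without magnesium or with 1 mM Mg2+, oxytocin as standard. Single doses given in random order with bath changed after each response and at least 5 min between doses; cumulative doubling doses given at 1-min intervals. IU/mg from threshold doses against standard, EC50 from the curves. Uteri from 3-5 rats.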

The species entered for test [5] is Rattus norvegicus. The test is described as follows: In Vitro evaluation for the uterotonic activity in rat in the absence of Magnesium. In kind it is functional. The method in brief: as §3
For test [6], the species on record is Rattus norvegicus. As to the kind of experiment: Compound was evaluated for the pressor activity. In kind it is functional. The essentials:
as §2

The structures appear in SMILES notation. Numbered stars: 1 amine (or outer) side, 2 acyl side, 3 side chain; on linkers, the order of the positions; unused ones are H or OH. Bridge positions count the residues as written; N and C are the ends. Square brackets hold non-standard residues; d marks the D form. Peptide text beside a SMILES is read from it. X3 = CC(C)(C)[C@H]1CC[C@@H](C(=O)[*:2])N1[*:1]; X1 = CC(C)(C)C1CC[C@@H](C(=O)[*:2])N1[*:1]; Mpa = O=C(O)CCS

In the case of `CC[C@H](C)[C@@H]1NC(=O)[C@H](Cc2ccc(O)cc2)NC(=O)[C@@H](N)CSSC[C@@H](C(=O)N2[C@H](C(=O)N[C@@H](CC(C)C)C(=O)NCC(N)=O)CC[C@@H]2C(C)(C)C)NC(=O)[C@H](CC(N)=O)NC(=O)[C@H](CCC(N)=O)NC1=O` (H-CYIQNC[X3]LG-NH2; disulfide 1-6) [listing 1 of 2 here], the 50% effective concentration (EC50) in the test filed under Rattus norvegicus [1] amounted to 150 nM; in the test filed under Rattus norvegicus [2], 450 nM. Besides, at Oxytocin receptor, the affinity corresponds to a Ki of 1430 nM.

Turning to `CC[C@H](C)[C@@H]1NC(=O)[C@H](Cc2ccc(O)cc2)NC(=O)[C@@H](N)CSSC[C@@H](C(=O)N2[C@H](C(=O)N[C@@H](CC(C)C)C(=O)NCC(N)=O)CC[C@@H]2C(C)(C)C)NC(=O)[C@H](CC(N)=O)NC(=O)[C@H](CCC(N)=O)NC1=O` (H-CYIQNC[X3]LG-NH2; disulfide 1-6) [listing 2 of 2 here], the Activity worked out at 0 IU/mg in the test filed under Rattus norvegicus [3], 0.5 IU mg-1 in the test filed under Rattus norvegicus [4] and 1.8 IU mg-1 in the test listed under Rattus norvegicus [5].

Turning to `CC[C@H](C)[C@@H]1NC(=O)[C@H](Cc2ccc(O)cc2)NC(=O)CCSSC[C@@H](C(=O)N2C(C(C)(C)C)CC[C@H]2C(=O)N[C@@H](CC(C)C)C(=O)NCC(N)=O)NC(=O)[C@H](CC(N)=O)NC(=O)[C@H](CCC(N)=O)NC1=O` (stereo partly specified) ([Mpa]YIQNC[X1]LG-NH2; disulfide 1-6), the figures for the Activity in the test filed under Rattus norvegicus [3], in the test filed under Rattus norvegicus [4] and in the test listed under Rattus norvegicus [5] were 0 IU/mg, 3 IU mg-1 and 6.1 IU mg-1, respectively. Further, the EC50 amounted to 50 nM in the test listed under Rattus norvegicus [1] and 75 nM in the test filed under Rattus norvegicus [2]. At Oxytocin receptor, affinity was put at a Ki of 240 nM.

`CC[C@H](C)[C@@H]1NC(=O)[C@H](Cc2ccc(O)cc2)NC(=O)CCSSC[C@@H](C(=O)N2CCC[C@H]2C(=O)N[C@@H](CC(C)C)C(=O)NCC(N)=O)NC(=O)[C@H](CC(N)=O)NC(=O)[C@H](CCC(N)=O)NC1=O` [DEMOXYTOCIN]: the Activity in the test listed under Rattus norvegicus [4] was 760 IU mg-1; in the test filed under Rattus norvegicus [5], 837 IU mg-1; in the test listed under Rattus norvegicus [6], 1.5 IU/mg. The molecule further yielded an inhibition constant (Ki) at Oxytocin receptor of 3.2 nM.

On to `CC[C@H](C)[C@@H]1NC(=O)[C@H](Cc2ccc(O)cc2)NC(=O)[C@@H](N)CSSC[C@@H](C(=O)N2CCC[C@H]2C(=O)N[C@@H](CC(C)C)C(=O)NCC(N)=O)NC(=O)[C@H](CC(N)=O)NC(=O)[C@H](CCC(N)=O)NC1=O` [OXYTOCIN], for which the Activity in the test listed under Rattus norvegicus [3] is 5 IU/mg; in the test listed under Rattus norvegicus [4], 450 IU mg-1; in the test listed under Rattus norvegicus [5] it was 450 IU mg-1. In addition, the results for the concentration for a half-maximal effect (EC50) in the test listed under Rattus norvegicus [1] and in the test listed under Rattus norvegicus [2] were 0.6 nM and 0.5 nM, respectively.
